Experiment [1] concerns SH-SY5Y. As to the kind of experiment: Neuroprotective activity against 6-OHDA-induced toxicity in human SH-SY5Y cells assessed as reduction in condensed and fragmented nuclei at 0.1 uM pretreated for 1 hr followed by 6-OHDA challenge measured after 2 hrs by DAPI staining based assay relative to control. It is filed as functional, cell-based. The following applies: time 3.0 hrs.

Experiment [2] has as its system SH-SY5Y. Nature of the experiment: Neuroprotective activity against 6-OHDA-induced toxicity in human SH-SY5Y cells assessed as reduction in ROS production at 0.1 to 10 uM by DCFH-DA staining based assay. It is filed as functional, cell-based. The following applies: dose 0.1-10 µM, TDE = time-dependent effect. In short, it runs like this:
(§1)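 SH-SY5Y cells loaded with DCFH-DA (5 μM, 30 min) and washed. Pretreated 1 h with compound (0.1-10 μM), then 6-OHDA 55 μM. Fluorescence (ex 485/em 535 nm) read at 1 h or 24 h and expressed as % inhibition of 6-OHDA-induced ROS. 4 independent experiments.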

For experiment [3], the system named is SH-SY5Y. As to the kind of experiment: Neuroprotective activity against 6-OHDA-induced toxicity in human SH-SY5Y cells assessed as reduction in ROS production by DCFH-DA staining based assay. It is filed as functional, cell-based. The following applies: dose 0.1-10 µM. The procedure, abridged:
as §1

In experiment [4] the test system is SH-SY5Y. As to the kind of experiment: Neuroprotective activity against glutamate-induced toxicity in human SH-SY5Y cells assessed as reduction in ROS production at 10 uM measured after 24 hrs by DCFH-DA staining based assay relative to control. It is filed as functional. On the set-up: scale not given: the % may be the effect or the level left. In short, it runs like this:
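SH-SY5Y cells loaded with DCFH-DA (5 μM, 30 min) and washed before treatment. Pretreated 1 h with compound (0.1-10 μM), then glutamate 50 mM. Fluorescence (ex 485/em 535 nm) read at 1 h or 24 h and expressed as % inhibition of glutamate-induced ROS. 4 independent experiments.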

For experiment [5], the species on record is Rattus norvegicus. As to the kind of experiment: Neuroprotective activity against oxygen glucose deprivation/reperfusion-induced Wistar rat cortical brain assessed as reduction in LDH release by measuring minimal effective concentration. In kind it is functional. In short, it runs like this:
(§2)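 Male Wistar rat cortical slices (400 μm) in oxygenated ACSF, pH 7.4, 1 h at room temperature, then 30 min at 37 °C. OGD for 30 min in glucose-free ACSF with 11 mM sucrose under 95% N₂/5% CO₂. Compound added in the reoxygenation buffer. Glutamate and LDH release measured. Mean ± SEM of at least four experiments, ANOVA with Dunnett test.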

The species entered for experiment [6] is Rattus norvegicus. Nature of the experiment: Inhibition of high voltage-activated calcium current in Wistar rat brain piriform cortex assessed as blockade of barium current by whole cell patch clamp method. In kind it is functional. The procedure, abridged:
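Acutely dissociated P15-P22 Wistar rat piriform cortex neurons recorded whole-cell at holding -70 mV. 5 mM Ba²⁺ was the charge carrier, with a Cs methanesulfonate pipette. HVA currents evoked by step or ramp protocols from -60 mV. Compound applied by local perfusion (DMSO 0.02-0.67%). Peak I_Ba amplitude tracked over time, and concentration-response fitted with the sum of two Hill functions.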

The species entered for experiment [7] is Rattus norvegicus. As to the kind of experiment: Inhibition of transient voltage-dependent sodium current in Wistar rat brain piriform cortex layer at 50 uM by whole cell patch clamp method relative to control. It is filed as functional.
The subject of experiment [8] is SH-SY5Y. Nature of the experiment: Neuroprotective activity against glutamate-induced toxicity in human SH-SY5Y cells assessed as reduction in G0/G1 phase cells at 10 uM pretreated for 1 hr followed by glutamate challenge measured after 24 hrs by propidium staining based flow cytometry. The following applies: time 25.0 hrs. It is filed as functional, cell-based. The procedure, abridged:
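SH-SY5Y cells (2.5 x 10⁵ cells/mL) pretreated 1 h with compound, then given glutamate 50 mM for 24 h. Cells fixed in 70% ethanol (30 min, 4 °C), held at -20 °C for at least 24 h, stained with propidium iodide. Flow cytometry on at least 1x10⁴ cells, cell-cycle phases and sub-G₀/G₁ fraction quantified. 4 independent experiments.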

The species entered for experiment [9] is Rattus norvegicus. As to the kind of experiment: Neuroprotective activity against oxygen glucose deprivation/reperfusion-induced Wistar rat cortical brain assessed as reduction in LDH release relative to control. On the set-up: concentration or dose not given beside the values. In kind it is functional. In short, it runs like this:
as §2

Experiment [10] relates to SH-SY5Y. As to the kind of experiment: Neuroprotective activity against glutamate-induced toxicity in human SH-SY5Y cells assessed as reduction in cell detachment at 10 uM pretreated for 1 hr followed by glutamate challenge measured after 24 hrs by phase-contrast light microscopic analysis. In kind it is functional, cell-based. The following applies: time 25.0 hrs. In short, it runs like this:
(§3)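 SH-SY5Y cells attached 24 h, then pretreated 1 h with compound (0.1-10 μM) before glutamate 50 mM for 24 h. Viability by MTT. Morphology under phase-contrast microscope, scored by the USP 28 grade scale (0-4). Mean ± SEM of 4 independent experiments run in triplicate or quadruplicate, ANOVA with Dunnett test.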

For experiment [11], the species on record is Rattus norvegicus. Nature of the experiment: Neuroprotective activity against oxygen glucose deprivation/reperfusion-induced Wistar rat cortical brain assessed as reduction in glutamate release relative to control. In kind it is functional. On the set-up: concentration or dose not given beside the values. In short, it runs like this:
as §2

Experiment [12] deals with SH-SY5Y. Nature of the experiment: Neuroprotective activity against glutamate-induced toxicity in human SH-SY5Y cells assessed as reduction in cell rounding at 10 uM pretreated for 1 hr followed by glutamate challenge measured after 24 hrs by phase-contrast light microscopic analysis. It is filed as functional, cell-based. The following applies: time 25.0 hrs. In short, it runs like this: as §3

Experiment [13] relates to SH-SY5Y. As to the kind of experiment: Neuroprotective activity against 6-OHDA-induced toxicity in human SH-SY5Y cells assessed as reduction in ROS production at 0.1 uM pretreated for 1 hr followed by 6-OHDA challenge measured after 2 hrs by DCFH-DA staining based assay. In kind it is functional, cell-based. The following applies: time 3.0 hrs.
The species named for experiment [14] is Rattus norvegicus. As to the kind of experiment: Neuroprotective activity against oxygen glucose deprivation/reperfusion-induced Wistar rat cortical brain assessed as concentration required to reduce LDH release by measuring efficacy window. It is filed as functional. The procedure, abridged:
as §2

The test system of experiment [15] is SH-SY5Y. Nature of the experiment: Neuroprotective activity against 6-OHDA-induced toxicity in human SH-SY5Y cells assessed as increase in cell viability at 10 uM pretreated for 1 hr followed by 6-OHDA challenge measured after 2 hrs by MTT assay. It is filed as functional, cell-based. The following applies: time 3.0 hrs. The procedure, abridged: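 SH-SY5Y cells attached 24 h, then pretreated 1 h with compound (0.1-10 μM) and challenged with 6-OHDA 55 μM for 2 h. 6-OHDA made fresh in nitrogen-gassed 5 μM ascorbic acid, and controls received medium with ascorbic acid. Viability by MTT. Mean ± SEM of 4 independent experiments run in triplicate or quadruplicate, ANOVA with Dunnett test.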

The species entered for experiment [16] is Rattus norvegicus. Nature of the experiment: Neuroprotective activity against oxygen glucose deprivation/reperfusion-induced Wistar rat cortical brain assessed as concentration required to reduce glutamate release by measuring efficacy window. In kind it is functional. The procedure, abridged: as §2
Experiment [17] is filed under the species Rattus norvegicus. Nature of the experiment: Neuroprotective activity against oxygen glucose deprivation/reperfusion-induced Wistar rat cortical brain assessed as reduction in glutamate release by measuring minimal effective concentration. In kind it is functional. In short, it runs like this: as §2
In experiment [18] the test system is SH-SY5Y. As to the kind of experiment: Neuroprotective activity against 6-OHDA-induced toxicity in human SH-SY5Y cells assessed as reduction in condensed and fragmented nuclei at 10 uM pretreated for 1 hr followed by 6-OHDA challenge measured after 2 hrs by DAPI staining based assay relative to control. In kind it is functional. Details: scale not given: the % may be the effect or the level left. The following applies: time 3 hrs. In short, it runs like this:
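DAPI staining of SH-SY5Y cells pretreated 1 h with compound at 10 μM, then given 6-OHDA 55 μM for 2 h. Condensed or fragmented nuclei scored as apoptotic. Mean ± SEM of 4 independent experiments.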

The test system of experiment [19] is SH-SY5Y. Nature of the experiment: Neuroprotective activity against glutamate-induced toxicity in human SH-SY5Y cells assessed as cell viability at 10 uM pretreated for 1 hr followed by glutamate challenge measured after 24 hrs by MTT assay. It is filed as functional. The following applies: time 25 hrs, read-out: Activity. The procedure, abridged: as §3

pIC50: −log10 of the molar value. Active and inactive are the calls of the source. No cut-off for these calls is given here. Where only a bound is given, the exact number is not on record here.

In the case of `CCN(CC)/C(C)=N/C1=Nc2ccccc2CS1`, the outcome in experiment [1], in experiment [8], in experiment [10], in experiment [12], in [13] and in [15] was Active. Besides, the Activity result is “Tde” in experiment [2]; “Dose-Dependent Effect” in experiment [3]; 20% in [4]; 72.4% in experiment [9]; 100% in [11]; above 20% in [18]. For the same molecule, the MEC in [5] and in experiment [17] was 0.1 µM throughout. Besides, the pIC50 in experiment [6] was 5.27. The molecule also displayed an inhibition in vivo at 50 µM in experiment [7] of 51.9%. The Efficacy in experiment [14] and in experiment [16] was 0.1 µM each time. Also, in experiment [19], the viability at 10 µM is 65%.

As for `CCCN(CCC)/C(C)=N/C1=Nc2ccccc2CS1`, the result in experiment [1], in experiment [8], in [10], in [12], in experiment [13] and in [15] was Active. Besides, the Activity result in [2] is “Tde”; in experiment [3], “Dose-Dependent Effect”; in [4] it was 20%; in experiment [9], 58.2%; in experiment [11] it was 90.5%; in experiment [18], above 20%. Moreover, the MEC was found to be 0.1 µM in experiment [5] and 1 µM in [17]. For the same molecule, the pIC50 in [6] is 5.36. In addition, at 50 µM the inhibition in vivo in experiment [7] was 15.9%. In addition, the Efficacy in experiment [14] and in [16] was 0.1 µM in each case. In addition, the viability at 10 µM in [19] was found to be 65%.

These data come from ChEMBL document CHEMBL5260794, “Synthesis and biological evaluation of a new class of benzothiazines as neuroprotective agents” (Eur J Med Chem, 2017).
